Calls of active or inactive are those of the source. The calls are words filed in the database; no cut-off is given here.
Tests used:
[1] = system: A2780; experiment: Antiproliferative activity against human A2780 cells assessed as cell growth inhibition measured after 3 days by cell viability assay; format: functional, cell-based; details: A2780, 72 h
[2] = system: OVCAR-5; experiment: Antiproliferative activity against human OVCAR-5 cells assessed as cell growth inhibition measured after 3 days by cell viability assay; format: functional, cell-based; details: OVCAR-5, 72 h
[3] = system: MIA PaCa-2; experiment: Antiproliferative activity against human MIA PaCa-2 cells assessed as cell growth inhibition measured after 3 days by cell viability assay; format: functional, cell-based; details: MIA PaCa-2, 72 h
[4] = target: T1, Inhibitor of nuclear factor kappa-B kinase subunit beta (Homo sapiens) (UniProt O14920); experiment: Covalent modification of N-terminal hexa-his-tagged human recombinant IKKbeta assessed as high molecular weight band formation at 1:1 protein to compound concentration measured after 24 hrs by SDS-PAGE based silver staining analysis; details: filed as modulator
T1 sequence (whole entry): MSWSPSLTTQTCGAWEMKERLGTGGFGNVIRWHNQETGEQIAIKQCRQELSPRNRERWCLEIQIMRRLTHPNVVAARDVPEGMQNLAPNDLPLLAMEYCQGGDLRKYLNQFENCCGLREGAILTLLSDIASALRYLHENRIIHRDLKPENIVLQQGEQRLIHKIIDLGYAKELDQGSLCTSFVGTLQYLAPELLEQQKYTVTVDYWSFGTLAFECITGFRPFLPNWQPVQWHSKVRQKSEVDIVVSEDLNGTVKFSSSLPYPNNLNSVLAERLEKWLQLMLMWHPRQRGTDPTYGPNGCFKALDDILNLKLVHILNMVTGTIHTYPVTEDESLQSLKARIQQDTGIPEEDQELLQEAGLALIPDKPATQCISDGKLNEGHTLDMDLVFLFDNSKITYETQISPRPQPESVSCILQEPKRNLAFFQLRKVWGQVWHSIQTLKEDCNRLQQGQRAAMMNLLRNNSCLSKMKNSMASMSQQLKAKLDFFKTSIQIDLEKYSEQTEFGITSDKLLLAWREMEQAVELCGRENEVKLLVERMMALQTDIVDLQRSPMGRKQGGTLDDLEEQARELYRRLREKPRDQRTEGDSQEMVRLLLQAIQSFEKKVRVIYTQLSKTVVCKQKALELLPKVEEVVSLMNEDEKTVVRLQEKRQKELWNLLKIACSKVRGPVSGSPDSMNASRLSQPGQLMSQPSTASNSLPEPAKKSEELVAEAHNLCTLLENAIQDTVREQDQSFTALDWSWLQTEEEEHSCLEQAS
Outline: (§1)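 Recombinant RELA and/or IKKβ proteins incubated in vitro with compound at equimolar or 10x concentration; mixtures resolved by SDS-PAGE and silver stained to detect the recombinant proteins and high molecular weight bands.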

[5] = organism: Homo sapiens; experiment: Covalent modification of N-terminal hexa-his-tagged human recombinant IKKbeta/ N-terminus mouse recombinant RELA (1 to 325 residues) assessed as tertiary complex formation with RELA by measuring high molecular weight band formation at 1:1:1 protein/protein to compound concentration measured after 24 hrs by SDS-PAGE based silver staining analysis; details: filed as modulator; outline: as §1
[6] = target: Transcription factor p65 (Homo sapiens) (UniProt Q04206); experiment: Covalent modification of RELA in human OVCAR-5 cells assessed as high molecular weight band formation incubated for 2 hrs by Western blot analysis; format: cell-based; details: filed as modulator
Outline: (§2)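 Non-transformed immortalized fallopian tube epithelial FT282C11, MiaPaCa2 or OVCAR5 cells treated with or without compound; lysates analysed by western blot probed with RELA antibody for high molecular weight bands.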

[7] = target: Transcription factor p65 (Homo sapiens) (UniProt Q04206); experiment: Covalent modification of RELA in human OVCAR-5 cells assessed as increase in PARP cleavage at 10 uM incubated for 2 hrs by Western blot analysis; format: cell-based; details: filed as modulator
Outline: (§3)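 Cancer cells treated with or without compound; lysates analysed by western blot for PARP cleavage.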

[8] = target: Transcription factor p65 (Homo sapiens) (UniProt Q04206); experiment: Covalent modification of RELA in human FT282C11 cells assessed as high molecular weight band formation at 10 uM incubated for 2 hrs by Western blot analysis; format: cell-based; details: filed as modulator; outline: as §2
[9] = target: Transcription factor p65 (Homo sapiens) (UniProt Q04206); experiment: Covalent modification of RELA in human MIA PaCa-2 cells assessed as high molecular weight band formation at 10 uM incubated for 2 hrs by Western blot analysis; format: cell-based; details: filed as modulator; outline: as §2
[10] = target: Transcription factor p65 (Homo sapiens) (UniProt Q04206); experiment: Covalent modification of RELA in human OVCAR-5 cells assessed as high molecular weight band formation at 10 uM incubated for 2 hrs by Western blot analysis; format: cell-based; details: filed as modulator; outline: as §2
[11] = target: Transcription factor p65 (Homo sapiens) (UniProt Q04206); experiment: Covalent modification of RELA in human MIA PaCa-2 cells assessed as increase in PARP cleavage at 10 uM incubated for 2 hrs by Western blot analysis; format: cell-based; details: filed as modulator; outline: as §3
[12] = target: Transcription factor p65 (Homo sapiens) (UniProt Q04206); experiment: Covalent modification of RELA in TNF-alpha induced human OVCAR-5 cells assessed as inhibition of phosphorylation of IkappaB-alpha at 10 uM pretreated for 2 hrs followed by TNF-alpha stimulation for 10 mins by Western blot analysis; format: cell-based; details: filed as modulator
Outline: (§4)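 Two sets of OVCAR5 cells treated with DMSO or compound; one set stimulated with TNFα, the other left unstimulated as control; read-out by western blot.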

[13] = target: Transcription factor p65 (Homo sapiens) (UniProt Q04206); experiment: Covalent modification of RELA in TNF-alpha induced human OVCAR-5 cells assessed as inhibition of nuclear localization of protein at 10 uM pretreated for 2 hrs followed by TNF-alpha stimulation for 10 mins by Western blot analysis; format: cell-based; details: filed as modulator; outline: as §4
[14] = target: Transcription factor p65 (Homo sapiens) (UniProt Q04206); experiment: Inhibition of TNF-alpha induced RELA in human A549 cells assessed as reduction in NFkappaB mediated gene expression pretreated for 2 hrs followed by TNF-alpha stimulation for 3 hrs by […]; format: cell-based; details: filed as modulator, DDE = dose-dependent effect
Outline: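 TNFα-induced NFκB reporter assay run as a dose-response with compound.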

[15] = system: A2780; experiment: Inhibition of colony formation in human A2780 cells measured every day up to 4 days by IncuCyte live-cell imaging assay; format: functional, cell-based; details: DDE = dose-dependent effect
Outline: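 A2780 ovarian cancer cells sparsely plated and grown with or without compound for 4 days under continuous Incucyte S3 live-cell imaging; colonies quantified against DMSO-treated wells at several time points.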

[16] = system: OVCAR-5; experiment: Antiproliferative activity against human OVCAR-5 cells assessed as cell growth inhibition at 1.11 to 10 uM incubated for 6 hrs followed by compound removal and measured up to 72 hrs by IncuCyte live-cell imaging assay; format: functional, cell-based
[17] = system: A2780; experiment: Inhibition of cell migration in human A2780 cells at 500 nM measured up to 48 hrs by wound healing scratch assay; format: functional; parameters: scale not given: the % may be the effect or the level left
Outline: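 Wound-healing scratch assay: A2780 cells treated with DMSO or 500nM compound, imaged at 0, 12, 24 and 48h; wound closure quantified relative to DMSO wells.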

[18] = system: CCRF-CEM; experiment: Antiproliferative activity against human CCRF-CEM cells assessed as cell growth inhibition by measuring reduction in net protein increase inhibition by SRB assay; format: functional; details: pooled result: one value given for 6 cell lines, strains, targets or settings
[19] = system: SF-268; experiment: Antiproliferative activity against human SF-268 cells assessed as reduction in the net protein increase inhibition by SRB assay; format: functional; details: pooled result: one value given for 6 cell lines, strains, targets or settings

Transcription factor p65 (Homo sapiens), sequence (Q04206 whole entry): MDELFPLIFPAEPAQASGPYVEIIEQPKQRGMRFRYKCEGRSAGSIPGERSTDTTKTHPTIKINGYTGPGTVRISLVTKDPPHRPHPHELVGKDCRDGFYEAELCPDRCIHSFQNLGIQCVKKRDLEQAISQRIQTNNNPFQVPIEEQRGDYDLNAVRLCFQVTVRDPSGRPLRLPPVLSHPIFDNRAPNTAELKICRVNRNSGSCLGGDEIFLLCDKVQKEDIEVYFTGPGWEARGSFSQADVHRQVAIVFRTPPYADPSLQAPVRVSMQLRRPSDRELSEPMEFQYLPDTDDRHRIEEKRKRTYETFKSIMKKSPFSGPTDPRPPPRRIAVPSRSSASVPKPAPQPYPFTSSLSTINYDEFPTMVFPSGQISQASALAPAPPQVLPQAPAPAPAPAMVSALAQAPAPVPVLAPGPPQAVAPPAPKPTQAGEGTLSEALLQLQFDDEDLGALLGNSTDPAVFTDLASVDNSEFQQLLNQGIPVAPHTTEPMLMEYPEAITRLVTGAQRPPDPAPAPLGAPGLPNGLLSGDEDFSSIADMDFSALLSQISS

| Compound | IC50 [1] | IC50 [2] | IC50 [3] | also measured |
| --- | --- | --- | --- | --- |
| C=C1CC2(OC1=O)C(=O)N(CCCCCCCN1C(=O)C3(CC(=C)C(=O)O3)c3ccccc31)c1ccccc12 (stereo unspecified) | 410 nM | 340 nM | 260 nM |  |
| C=C1CC2(OC1=O)C(=O)N(CCCCCCCCCCN1C(=O)C3(CC(=C)C(=O)O3)c3ccccc31)c1ccccc12 (stereo unspecified) | 490 nM | 410 nM | 560 nM |  |
| C=C1CC2(OC1=O)C(=O)N(CCCCCCCCN1C(=O)C3(CC(=C)C(=O)O3)c3ccccc31)c1ccccc12 (stereo unspecified) | 600 nM | 390 nM | 740 nM |  |
| C=C1CC2(OC1=O)C(=O)N(CCCCCCCCCCCCN1C(=O)C3(CC(=C)C(=O)O3)c3ccccc31)c1ccccc12 (stereo unspecified) | 500 nM | 420 nM | 1500 nM |  |
| C=C1CC2(OC1=O)C(=O)N(CCCCCCCCCN1C(=O)C3(CC(=C)C(=O)O3)c3ccccc31)c1ccccc12 (stereo unspecified) | 1080 nM | 480 nM | 1220 nM |  |
| CC1CC2(OC1=O)C(=O)N(CCCCCCCN1C(=O)C3(CC(C)C(=O)O3)c3ccccc31)c1ccccc12 (stereo unspecified) | > 10000 nM | > 10000 nM | > 10000 nM |  |
| C=C1CC2(OC1=O)C(=O)N(CCCCCCCCCCCN1C(=O)C3(CC(=C)C(=O)O3)c3ccccc31)c1ccccc12 (stereo unspecified) | 770 nM | 830 nM | 2030 nM |  |
| C=C1CC2(OC1=O)C(=O)Nc1ccccc12 (stereo unspecified) | 990 nM | 3130 nM | 2050 nM |  |

Further compounds by falling IC50 [1], results first:

| IC50 [1] | IC50 [2] | IC50 [3] | Compound | also measured |
| --- | --- | --- | --- | --- |
| 410 nM | 300 nM | 230 nM | C=C1CC2(OC1=O)C(=O)N(CCCCCCN1C(=O)C3(CC(=C)C(=O)O3)c3ccccc31)c1ccccc12 (stereo unspecified) |  |
| 390 nM | 320 nM |  | C=C1CC2(OC1=O)C(=O)N(CCN1C(=O)C3(CC(=C)C(=O)O3)c3ccccc31)c1ccccc12 (stereo unspecified) |  |
| 360 nM | 150 nM |  | C=C1CC2(OC1=O)C(=O)N(CCCCN1C(=O)C3(CC(=C)C(=O)O3)c3ccccc31)c1ccccc12 (stereo unspecified) |  |
| 310 nM | 180 nM | 270 nM | C=C1CC2(OC1=O)C(=O)N(Cc1ccc(CN3C(=O)C4(CC(=C)C(=O)O4)c4ccccc43)cc1)c1ccccc12 (stereo unspecified) |  |
| 270 nM | 90 nM | 200 nM | C=C1CC2(OC1=O)C(=O)N(CCCCCN1C(=O)C3(CC(=C)C(=O)O3)c3ccccc31)c1ccccc12 (stereo unspecified) |  |
| 230 nM | 90 nM | 130 nM | C=C1CC2(OC1=O)C(=O)N(CCCN1C(=O)C3(CC(=C)C(=O)O3)c3ccccc31)c1ccccc12 (stereo unspecified) | Activity [4]: Active; Activity [5]: Active; Activity [6]: Active; Activity [7]: Active; Activity [8]: Active; Activity [9]: Active; Activity [10]: Active; Activity [11]: Active; Activity [12]: Active; Activity [13]: Active; inhibition [14]: Dde; inhibition [15]: Dde; Activity [16]: Active; Activity [17]: 50%; GI50 [18]: 380 nM; GI50 [19]: 1760 nM |

Reference: ChEMBL document CHEMBL5120809, “Dimers of isatin derived α-methylene-γ-butyrolactone as potent anti-cancer agents” (Bioorg Med Chem Lett, 2022)
